21 compounds from ChEMBL document CHEMBL1141576, “Design of new potent and selective secretory phospholipase A2 inhibitors. Part 5: synthesis and biological activity of 1-alkyl-4-[4,5-dihydro-1,2,4-[4H]-oxadiazol-5-one-3-ylmethylbenz-4'-yl(oyl)] piperazines” (Bioorg Med Chem, 2008) can be followed below.

The nature of series [1]: Lipophilicity, log P of the compound. Format: physicochemical. The settings on record: octanol/water. In a few lines:
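logP of the free base calculated with Rekker's hydrophobic fragmental constants method.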

For series [2], the target named is T1, Phospholipase A2, membrane associated (Homo sapiens, UniProt P14555).
T1 sequence (P14555 whole entry): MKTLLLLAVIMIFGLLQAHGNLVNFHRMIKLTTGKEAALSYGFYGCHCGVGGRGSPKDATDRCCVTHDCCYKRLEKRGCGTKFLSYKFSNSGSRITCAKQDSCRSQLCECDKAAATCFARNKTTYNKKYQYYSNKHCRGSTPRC
In words: Inhibition of human recombinant PLA2 by fluorometric assay. The essentials: (§1)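 Fluorimetric PLA2 assay after Radvanyi et al. Enzymes were secretory human recombinant group II PLA2 and secretory porcine pancreatic group I PLA2. Concentration of the fluorescent substrate determined by UV spectrometry in a quartz cell. Values reported as IC50.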

Series [3] addresses Phospholipase A2, major isoenzyme (Sus scrofa, UniProt P00592). In words: Inhibition of pig pancreatic PLA2 by fluorometric assay. The essentials: as §1
Series [4] relates to Rattus norvegicus. The series is described as follows: Inhibition of carrageenan-induced hind paw edema in rat assessed as decrease in paw volume at 10 mg/kg. It is filed as functional. Also on record: scale not given: the % may be the effect or the level left. In a few lines:
(§2)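 Rats. Compound given ip or orally 1 h before carrageenan injection into the hind leg; doses 5, 10 and 20 mg/kg. Indomethacin used as positive control. Edema volume measured at 0, 3 and 5 h after carrageenan.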

In series [5] the test system is Rattus norvegicus. The series is described as follows: Inhibition of carrageenan-induced hind paw edema in rat assessed as decrease in paw volume at 10 mg/kg, po after 5 hrs. Format: functional. Also on record: scale not given: the % may be the effect or the level left. In a few lines: as §2
Series [6] concerns Mus musculus. In words: Antiinflammatory activity against croton oil-induced ear edema in mouse at 0.5 mg/ear. Format: functional. In a few lines:
(§3)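 Mice, anaesthetized. Test compound applied locally to inner surface of ear (or given per os); 1 h later croton oil applied to the ear to induce edema. 5 h after croton oil, edematous tissue punched out with a gimlet and compared with tissue from a control site to calculate percent inhibition. Results reported as mean of the animals tested, with number of experiments.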

Series [7] has as its system Mus musculus. In words: Antiinflammatory activity against croton oil-induced ear edema in mouse at 1 mg/ear. Format: functional. In a few lines: as §3

Structures are written as SMILES. Where only a bound is given, the exact number is not on record here.

Chain of Phospholipase A2, major isoenzyme (P00592 whole entry): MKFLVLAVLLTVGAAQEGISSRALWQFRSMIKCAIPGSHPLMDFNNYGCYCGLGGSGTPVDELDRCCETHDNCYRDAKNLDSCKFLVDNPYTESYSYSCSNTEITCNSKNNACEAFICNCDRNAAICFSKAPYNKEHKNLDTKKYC

Usually logP stands for a log measure of how a compound divides between an organic and an aqueous phase. One may read the IC50 as the concentration at which inhibition is half-maximal. On to `CCCCCCCCCCCCCCCCCCN1CCN(Cc2ccc(-c3noc(=O)[nH]3)cc2)CC1`, for which the logP in series [1] (read-out: LogP) stood at 7.37. For the same compound, the half-maximal inhibitory concentration (IC50) in series [2] was 5.08 µM; in series [3], above 100 µM.
In the case of `CCCCCCCCCCCCCCN1CCN(C(=O)c2ccc(-c3nc(=O)o[nH]3)cc2)CC1`, the lipophilicity (logP) in series [1] (read-out: LogP) is 5.48. For the same compound, the IC50 in series [2] and in series [3] was above 100 µM each time.
For the compound `CCCCCCCCCCCCCCN1CCN(Cc2ccc(-c3nc(=O)o[nH]3)cc2)CC1`, the lipophilicity (logP) in series [1] (read-out: LogP) turned out to be 5.3. Also, the IC50 in series [2] and in series [3] was above 100 µM throughout.
As for `CCCCCCCCCCCCCCN1CCN(C(=O)c2ccc(CCc3nc(=O)o[nH]3)cc2)CC1`, in series [1] (read-out: LogP), the logP turned out to be 6.3. The results for the half-maximal inhibitory concentration (IC50) in series [2] and in series [3] were 18.7 µM and above 100 µM, respectively.
Take `CCCCCCCCCCCCCCN1CCN(c2ccc(Cc3nc(=O)o[nH]3)cc2)CC1`: the logP in series [1] (read-out: LogP) stood at 5.95. In addition, the figures for the IC50 in series [2] and in series [3] were 4.5 µM and above 100 µM, respectively.
On the same counts, the results for `CCCCCCCCCCCCCCCCN1CCN(c2ccc(Cc3noc(=O)[nH]3)cc2)CC1` are 6.98, 3.5 µM and above 100 µM.
As to `COc1ccc2c(c1)c(CC(=O)O)c(C)n2C(=O)c1ccc(Cl)cc1` [INDOMETHACIN], the values for the Activity in the series with Rattus norvegicus [4], in the series on Rattus norvegicus [5] and in the series with Mus musculus [6] were 73%, 16% and 43.11%, respectively.
On to `CCCCCCCCCCCCCCCCN1CCN(C(=O)c2ccc(Cc3nc(=O)o[nH]3)cc2)CC1`, for which, in series [1] (read-out: LogP), the log partition coefficient (logP) was 6.81. Further, the IC50 was 4 µM in series [2] and above 100 µM in series [3].
In series [3], `CCCCCCCCCCCCCCOc1ccc(Cc2noc(=O)[nH]2)cc1` displayed a concentration for half-maximal inhibition (IC50) above 100 µM.
On to `CCCCCCCCCCCCCCN1CCN(C(=O)c2ccc(CCCc3noc(=O)[nH]3)cc2)CC1`, for which the log partition coefficient (logP) in series [1] (read-out: LogP) came out at 6.81. The concentration for half-maximal inhibition (IC50) in series [2] was 5.3 µM; in series [3] it was above 100 µM.
Take `CCCCCCCCCCCCCCCCCCN1CCN(c2ccc(Cc3noc(=O)[nH]3)cc2)CC1`: the log partition coefficient (logP) in series [1] (read-out: LogP) is 8.02. For the same compound, the IC50 in series [3] is above 100 µM.
With `CCCCCCCCCCCCCCCCN1CCN(Cc2ccc(Cc3noc(=O)[nH]3)cc2)CC1`, in series [1] (read-out: LogP), the log partition coefficient (logP) stood at 6.63. For the same compound, the IC50 in series [2] was 10 µM; in series [3], above 100 µM.
On to `CCCCCCCCCCCCCCCCCCN1CCN(Cc2ccc(Cc3nc(=O)o[nH]3)cc2)CC1`, for which the log partition coefficient (logP) in series [1] (read-out: LogP) amounted to 7.67. Further, the figures for the IC50 in series [2] and in series [3] were 2.2 µM and above 100 µM, respectively.
Regarding `CCCCCCCCCCCCCCCCCCN1CCN(C(=O)c2ccc(-c3noc(=O)[nH]3)cc2)CC1`, in series [1] (read-out: LogP), the logP came to 7.56. Also, the IC50 was 1.1 µM in series [2] and above 100 µM in series [3].
Take `CCCCCCCCCCCCCCN1CCN(C(=O)c2ccc(Cc3noc(=O)[nH]3)cc2)CC1`: the logP in series [1] (read-out: LogP) came out at 5.78. Besides, the IC50 in series [2] is 9 µM; in series [3] it was above 100 µM. Further, the Activity came to 65% in the series with Rattus norvegicus [5] and 47.83% with Mus musculus [7].
Take `CCCCCCCCCCCCCCCCN1CCN(C(=O)c2ccc(-c3nc(=O)o[nH]3)cc2)CC1`: the log partition coefficient (logP) in series [1] (read-out: LogP) turned out to be 6.53. For the same compound, the concentration for half-maximal inhibition (IC50) in series [2] and in series [3] was above 100 µM each time.
As for `CCCCCCCCCCCCCCN1CCN(Cc2ccc(Cc3noc(=O)[nH]3)cc2)CC1`, in series [1] (read-out: LogP), the lipophilicity (logP) was determined as 5.59. Besides, the IC50 in series [2] is above 10 µM; in series [3] it was above 100 µM. Moreover, the Activity in the series with Rattus norvegicus [4] turned out to be 79%; with Mus musculus [7], 51.45%.
As to `CCCCCCCCCCCCCCCCCCCCCCN1CCN(C(=O)c2ccc(Cc3noc(=O)[nH]3)cc2)CC1`, in series [1], the logP is on record as 9.932. Besides, the half-maximal inhibitory concentration (IC50) is 0.1 µM in series [2] and above 100 µM in series [3].
In the case of `CCCCCCCCCCCCCCCCN1CCN(Cc2ccc(-c3noc(=O)[nH]3)cc2)CC1`, the log partition coefficient (logP) in series [1] (read-out: LogP) worked out at 6.34. The 50% inhibitory concentration (IC50) in series [2] and in series [3] was above 100 µM in each case.
Turning to `CCCCCCCCCCCCCCCCCCCCN1CCN(C(=O)c2ccc(Cc3noc(=O)[nH]3)cc2)CC1`, the logP in series [1] (read-out: LogP) is 8.89. In addition, the concentration for half-maximal inhibition (IC50) in series [2] is 0.1 µM; in series [3], above 100 µM.
For the compound `CCCCCCCCCCCCCCCCCCN1CCN(C(=O)c2ccc(Cc3noc(=O)[nH]3)cc2)CC1`, in series [1] (read-out: LogP), the logP came out at 7.86. The half-inhibitory concentration (IC50) is 0.8 µM in series [2] and above 100 µM in series [3].
